A selection: hits, their analogues and other compounds. The true share with any hit is near 5.1%.
STAT3 inh: IL-6 driven STAT3 reporter inhibitors, primary screen, U3A cells, luciferase, luminescence, MLSCN library; AID 862, 2007; IL-6 STAT3-luciferase reporter; host cell line lacks STAT1; inhibition, % at 5.5 µM; 0.89% of 190,000 active;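 active means inhibition above the mean inhibition across all screened compounds plus 3 SD, cut at about 44% in these data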
STAT3 activator: IL-6 driven STAT3 reporter potentiators, primary screen, U3A cells, luciferase, luminescence, MLSCN library. IL-6 STAT3-luciferase reporter; 100% = signal with IL-6 EC80 alone. activation (% of control), % at 5.6 µM. 0.91% of 190,000 active. AID 871, 2007;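 active means activation above the screen-wide mean of compound activation plus 3 SD, cut at about 130% in these data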
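Test system: human U3A cells carrying STAT3-luciferase construct; control set: IL-6-only wells as 100% reference; timing: compound pre-incubation 1 h before IL-6, then 6 h stimulation at 37 °C; also added: IL-6 stimulus at 33 ng/mL final; evaluation: % activation versus median of IL-6-stimulated wells; detection: reporter luminescence signal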
STAT1 act: STAT1 signaling activators, primary screen, cell-based, HTS, luciferase reporter; activation (% of control), % at 5.5 µM; NIH 3T3 STAT1-luciferase reporter, IFN-gamma, luminescence; 100% = IFN-gamma alone, no compound; 2.6% of 200,000 active; AID 932, 2007;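 active means activation above the screen-wide mean activation plus 3 SD, cut at about 130% in these data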
APP 5'UTR act: activators of APP 5'UTR luciferase reporter, primary screen, SH-SY5Y cells; SH-SY5Y APP 5'UTR luciferase reporter, luminescence; zero percent = DMSO vehicle wells; activation, % at 2 µM; 1% of 190,000 active; AID 1276, 2008;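 active means activation above a set limit, based on mean plus 3 SD of controls, cut at about 140% in these data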
NF-kB neuron act: activators of NF-kB expression in neurons, primary screen, cell-based, HTS; human neuronal cells, NF-kB reporter expression; stronger effect = higher value; 1.6% of 190,000 active; fold change at 12.5 µM; in the data active means fold change above about 3.3
STAT1 blocker: STAT1 signaling inhibitors, primary screen, cell-based, HTS, luciferase reporter. NIH 3T3 STAT1-luciferase reporter, IFN-gamma, luminescence. inhibition, % at 5.5 µM. 0.35% of 200,000 active;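 active means inhibition above a set limit, the mean inhibition across all tested compounds plus 3 SD, cut at about 34% in these data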
Numbers stand for hits; – = inactive; · = no result given.

SMILES | STAT3 inh | STAT3 activator | STAT1 act | APP 5'UTR act | NF-kB neuron act | STAT1 blocker
N/C(=N\OC(=O)c1ccco1)c1cccc(Br)c1 | – | – | – | 136.6 | – | –
CCN(CC(=O)NC(C)(C)C)C(=O)c1ccc2c(c1)S(=O)(=O)c1ccccc1C2=O | – | – | – | – | – | –
Cc1ccc(N=C2SC(C(=O)O)CC(=O)N2C)cc1C (configuration not stated) | – | – | – | – | – | –
O=C(CSc1nncs1)NCCCc1ccccc1 | – | – | – | – | – | –
Oc1c(C(c2ccccn2)N2CCCCC2)cc(Cl)c2cccnc12 (configuration not stated) | – | – | – | – | 4.9 | –
CC(=O)Nc1nc(-c2ccc3c(c2)CCO3)cs1 | – | – | 141.1 | – | – | –
Oc1ccccc1CNc1ccc(Br)cn1 | – | – | – | – | 5.4 | –
Cc1ccc(C(=O)Nc2nnc(C3CCCCC3)s2)o1 | – | – | – | – | 3.76 | –
COC(=O)Cn1c(=NC(=O)C2COc3ccccc3O2)sc2cc(S(N)(=O)=O)ccc21 (configuration not stated) | – | – | – | – | – | –
C=C(C)CSc1nc2ncccc2[nH]1 | – | – | – | – | – | –
Cc1ccc(OCCCSc2ncccn2)cc1C | – | – | 135 | – | – | –
O=C(Cn1nc(C(=O)O)c2ccccc2c1=O)NC12CC3CC(CC(C3)C1)C2 | – | – | – | – | – | –
O=C(c1cc2c(F)cccc2s1)N1CCCC1 | – | – | – | – | – | –
CSC(=S)N/N=C(\C)c1ccc(Br)cc1 | – | – | – | – | – | –
OC(c1ccccc1)c1cccnc1 (configuration not stated) | – | – | – | – | – | –
CC(C)c1ccc(S(=O)(=O)/N=C2/C=CC(=O)c3ccccc32)cc1 | – | 135 | – | – | · | –
O=C(c1ccc(-c2ccc(Cl)cc2Cl)o1)N1CCOCC1 | – | – | 138 | – | – | –
Nc1nc(COc2ccc(Cl)cc2)cs1 | – | – | 137 | – | – | –
Cc1cccc(/C(N)=N/OC(=O)c2cccs2)c1 | – | – | 140 | 237 | 6 | –
O=C(Nc1ccc(F)cc1)N1CCN(c2nc3ccccc3s2)CC1 | 46 | – | – | – | – | –
NC(=O)N/N=C/c1cccc(OCc2ccc(F)cc2)c1 | – | – | – | – | – | –
COc1cccc(C(=O)Nc2nc(C)cs2)c1 | – | – | 148 | 164 | 3.7 | –
O=S(=O)(CCc1nc2ccccc2[nH]1)c1ccc(Cl)cc1 | – | – | – | – | – | –
Cc1cc(C)c(C)c(OCC(=O)O/N=C(\N)c2ccccn2)c1 | – | – | – | · | – | –
Nc1ccc2nc(-c3ccccc3)sc2c1 | 63.8 | – | – | – | – | 42.4
SMILES | STAT3 inh | STAT3 activator | STAT1 act | APP 5'UTR act | NF-kB neuron act | STAT1 blocker
COc1cc(NC(=O)CN2C(=O)NC(C)(c3ccc4ccccc4c3)C2=O)c(C)cc1[N+](=O)[O-] (configuration not stated) | – | – | – | – | – | –
Cc1nn(-c2ccc(Cl)cc2)c(=O)c2ccccc12 | – | 134 | – | – | – | –
C/C(=N\Nc1nc(N2CCOCC2)nc(N2CCOCC2)n1)c1cccs1 | – | – | – | – | – | –
CCCC(=O)Nc1ccccc1NC(=O)c1ccc(OC(C)=O)cc1 | – | – | – | – | – | –
Cc1cc(C(=O)N2CCN(S(=O)(=O)c3ccccc3F)CC2)c(C)o1 | – | – | – | – | – | –
CCCOC1CCCN(C(=O)CCc2nnc(CCCCc3ccccc3)o2)C1 (configuration not stated) | – | – | – | – | – | –
CCCN(C(=O)COc1ccc(Cl)cc1Cl)c1c(N)n(Cc2ccccc2)c(=O)[nH]c1=O | – | – | – | – | · | –
O=C(O)C(=O)/C(=C\c1cccc(Cl)c1)c1ccc2ccccc2n1 | – | – | 137.3 | – | – | –
CCOc1ccc(C(=O)/C=C/Nc2ccc(S(=O)(=O)N=C(N)N)cc2)cc1 | – | – | 131 | – | – | –
CN=C1S/C(=C\c2cn(CC(=O)OC)c3ccccc23)C(=O)N1C | – | 134.9 | – | – | – | –
CC(C(=O)O/N=C(\N)c1cccnc1)c1ccc([N+](=O)[O-])cc1 (configuration not stated) | – | – | – | – | – | –
Cc1nc(C)c(-c2csc(Nc3cccc(O)c3)n2)s1 | – | – | – | 165.7 | 4.32 | –
COc1ccc(-c2csc(/N=C/N(C)C)n2)cc1OC | – | – | – | – | – | –
O=C1NC(c2ccc(Br)cc2)=N/C1=C/c1ccco1 | – | – | – | 140.1 | – | –
CC(=O)N=C(N)Sc1nc2ccccc2[nH]1 | – | – | 134 | – | – | –
COc1ccc(C2C3=C(Nc4ncnn42)c2ccccc2CCC3)cc1 (configuration not stated) | – | – | – | – | – | –
COc1ccc(C/C(C)=N/NC(=S)Nc2ccc(C(C)C)cc2)cc1 | – | – | – | – | – | –
Cc1ccccc1S(=O)(=O)Nc1nc2ccccc2nc1Cl | – | – | – | – | – | –
CC1CCc2nc(NC(=O)c3ccco3)sc2C1 (configuration not stated) | 97 | – | – | – | – | 43
COc1ccc(Nc2nnc(SCC(=O)c3cc(C)n(CC4CCCO4)c3C)s2)cc1 (configuration not stated) | – | – | – | – | – | –
Cc1nc2c(C#N)cnn2c2c1CCN2CC1CCCO1 (configuration not stated) | – | – | – | – | – | –
Cc1csc(NC(=O)CSc2nnc(-c3ccccc3)o2)n1 | – | – | – | 136 | – | –
Cc1ccc(-c2cc(C(F)(F)F)c(C#N)c(SCC(=O)O)n2)cc1 | – | 135 | – | – | – | –
O=C1CC(c2ccccc2)Sc2ccccc2N1 (configuration not stated) | – | 134.8 | – | – | – | –
O=C(CC1C(=O)NCCN1Cc1ccccc1C(F)(F)F)NCCc1ccccn1 (configuration not stated) | – | – | – | – | – | –
Fc1ccccc1/C=N/Nc1ncnc2nc[nH]c12 | – | – | 137 | – | – | –
CCc1ccc(NC(=O)c2cc(-c3ccco3)on2)cc1 | – | – | 130 | – | – | –
O=S(=O)(c1ccccc1)c1cnc(-c2ccccc2)nc1N1CCCC1 | – | – | 146 | – | – | –
COc1ccc(/C=C2\SC(=S)N(CCCC(=O)Nc3ccccn3)C2=O)cc1OC | – | – | – | – | – | –
